ChEMBL document CHEMBL1157252, “Antibacterial galloylated alkylphloroglucinol glucosides from myrtle (Myrtus communis)” (2006)
Values after ≈ are worked out from the molar mass of the structure shown. Active and inactive are the calls of the source. No cut-off for these calls is given here.

How the values were obtained:
Staphylococcus aureus [1] = test: Antibacterial activity against methicillin-resistant Staphylococcus aureus XU212 expressing TetK efflux pump and MecA after 18 hrs by microtiter plate method; assay type: functional
Summary of the method: (§1)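 Broth microdilution MIC. Strains were grown on nutrient agar for 24 h at 37 °C. Inoculum was made to the 0.5 McFarland standard in normal saline and diluted to a final 5 × 10^5 cfu/mL. Plates were incubated for 18 h at 37 °C. MIC was taken as the lowest concentration with no observed growth, determined in duplicate.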

Staphylococcus aureus [2] = test: Antibacterial activity against multidrug-resistant Staphylococcus aureus SA-1199B overexpressing NorA efflux transporter after 18 hrs by microtiter plate method; assay type: functional; summary of the method: as §1
Staphylococcus aureus [3] = test: Antibacterial activity against methicillin-susceptible Staphylococcus aureus ATCC 25923 after 18 hrs by microtiter plate method; assay type: functional; conditions: for MIC: ATCC 25923, 18 h; summary of the method: as §1
Staphylococcus aureus [4] = test: Antibacterial activity against Staphylococcus aureus RN4220 expressing MsrA efflux transporter after 18 hrs by microtiter plate method; assay type: functional; conditions: for MIC: RN4220, 18 h; summary of the method: as §1
Staphylococcus aureus [5] = test: Antibacterial activity against epidemic methicillin-resistant Staphylococcus aureus 15 expressing MecA after 18 hrs by microtiter plate method; assay type: functional; summary of the method: as §1
Staphylococcus aureus [6] = test: Antibacterial activity against Staphylococcus aureus RN4220 expressing MsrA efflux transporter at 256 ug/mL after 18 hrs by microtiter plate method; assay type: functional, organism-based
Summary of the method: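 Strain pre-grown on nutrient agar for 24 h at 37 °C. Inoculum matched to the 0.5 McFarland standard in normal saline and diluted to a final 5 × 10^5 cfu/mL in microtiter wells. Plates incubated 18 h at 37 °C. MIC taken as the lowest concentration with no bacterial growth, determined in duplicate.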

Staphylococcus aureus [7] = test: Antibacterial activity against methicillin-resistant Staphylococcus aureus XU212 expressing TetK efflux pump and MecA at 256 ug/mL after 18 hrs by microtiter plate method; assay type: functional, organism-based
Staphylococcus aureus [8] = test: Antibacterial activity against multidrug-resistant Staphylococcus aureus SA-1199B overexpressing NorA efflux transporter at 256 ug/mL after 18 hrs by microtiter plate method; assay type: functional, organism-based
Staphylococcus aureus [9] = test: Antibacterial activity against epidemic methicillin-resistant Staphylococcus aureus 15 expressing MecA at 256 ug/mL after 18 hrs by microtiter plate method; assay type: functional, organism-based

SMILES	Activity (Staphylococcus aureus [6])	Activity (Staphylococcus aureus [7])	Activity (Staphylococcus aureus [8])	Activity (Staphylococcus aureus [9])	MIC (Staphylococcus aureus [1]) [µg/mL]	MIC (Staphylococcus aureus [2]) [µg/mL]	MIC (Staphylococcus aureus [3]) [µg/mL]	MIC (Staphylococcus aureus [4]) [µg/mL]	MIC (Staphylococcus aureus [5]) [µg/mL]	also measured
CC1(C)C=C2C(=O)C(C)(C)C(=O)C(C)(C)C2(O)OO1 (stereo not drawn)										Activity (Staphylococcus aureus [1]): inactive; Activity (Staphylococcus aureus [2]): inactive; Activity (Staphylococcus aureus [3]): inactive; Activity (Staphylococcus aureus [4]): inactive; Activity (Staphylococcus aureus [5]): inactive
CC(C)=C[C@]1(O)C(=O)C(C)(C)C(=O)C(C)(C)[C@@H]1O[C@@H]1O[C@H](COC(=O)c2cc(O)c(O)c(O)c2)[C@@H](O)[C@H](O)[C@H]1O	inactive	inactive	inactive	inactive						
CC(C)C[C@]1(O)C(=O)C(C)(C)C(=O)C(C)(C)[C@@H]1O[C@@H]1O[C@H](COC(=O)c2cc(O)c(O)c(O)c2)[C@@H](O)[C@H](O)[C@H]1O [GALLOMYRTUCOMMULONE A]					256 (≈ 449 µM)	256 (≈ 449 µM)	128 (≈ 224 µM)	128 (≈ 224 µM)	128 (≈ 224 µM)	
CC(C)=C[C@@]1(O)C(=O)C(C)(C)C(=O)C(C)(C)[C@@H]1O[C@@H]1O[C@H](COC(=O)c2cc(O)c(O)c(O)c2)[C@@H](O)[C@H](O)[C@H]1O	inactive	inactive	inactive	inactive						
CC(C)CC1(O)C(=O)C(C)(C)C(O[C@@H]2O[C@H](COC(=O)c3cc(O)c(O)c(O)c3)[C@@H](O)[C@H](O)[C@H]2O)C(C)(C)C1=O (stereo partly drawn) [GALLOMYRTUCOMMULONE B]					128 (≈ 224 µM)	128 (≈ 224 µM)	64 (≈ 112 µM)	128 (≈ 224 µM)	128 (≈ 224 µM)	
CCn1cc(C(=O)O)c(=O)c2cc(F)c(N3CCNCC3)cc21 [NORFLOXACIN]					4 (≈ 12.5 µM)	32 (≈ 100 µM)	1 (≈ 3.13 µM)	2 (≈ 6.26 µM)	0.5 (≈ 1.57 µM)	
